Experimental findings from PubChem BioAssay are described below.

Calls of active or inactive are those of the source.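 Rule for the calls, unless noted: active = viability at or under a set limit in both replicates, limit being median viability minus 3 SD (cut at about 48% in these data, passing the limit was not always enough); inconclusive = at or under the limit in just one replicate; inactive = at or above the limit in both replicates.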

Test [1] is described as follows: SK-BR-3 cell growth inhibitors, pilot screen, 24 h, human (AID 572;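 active = viability at or below 10% of carrier control in both of two separate runs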;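 note: compound exposure lasted between 18 and 24 h rather than exactly 24 h; 100% = carrier-treated control wells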). The note with it: SK-BR-3 viability, CellTiter-Glo luminescence, at 10 µM, stronger effect = lower value.
The nature of test [2]: HUVEC growth inhibition – cell-based, human, primary screen (AID 575;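 active = viability at or below 30% in both replicate assays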;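 note: 100% = median of untreated cell wells with 0.1% DMSO on each plate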). The settings on record: HUVEC proliferation, CellTiter-Glo luminescence, 72 h; at 10 µM; stronger effect = lower value. The method in brief: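 Timing: 72 h treatment at 37 °C; material: HUVEC primary cells; technique: CellTiter-Glo luminescence measuring cellular ATP; controls: vehicle and MePR control wells; measure: percent of median DMSO-control luminescence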

A short description of test [3]: growth inhibitors of H69AR lung tumor, primary screen, human, duplicate replicates (AID 580).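 Note: 100% = mean luminescence of untreated wells and 0% = no signal.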 The settings on record: H69AR lung tumor cells viability, ATP luminescence, 72 h; at 10 µM; stronger effect = lower value.
A short description of test [4]: reversal of MRP1-mediated doxorubicin resistance, pilot screen, H69AR cells, doxorubicin co-treatment (AID 601;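 active = viability loss from added drug above about 55%, and viability with drug at most 40%, in both replicates, limit read from the data, passing the limit was not always enough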). The settings on record: CellTiter-Glo, 72 h, at 10 µM; for differential viability (reversal): stronger effect = higher value.
Test [5] is described as follows: 384-well plate pilot, post-Golgi transport modulator project, inhibition of yeast transport mutant growth (AID 636; in the data active = inhibition above about 31%). The note with it: absorbance 615 nm, about 18 h, stronger effect = higher value.
Test [6] in a line: growth suppression of yeast trafficking mutant, preliminary HTS, modulators of trafficking downstream of Golgi apparatus project, 1536-format plate, OD 615 nm (AID 637; in the data active = inhibition above about 30%). The settings on record: yeast transport mutant growth, absorbance 615 nm, 18 h; stronger effect = higher value.
The mark [7] stands for this setting: H69AR cells + 2 uM doxorubicin, measured here: viability with 2 uM doxorubicin, stronger effect = lower value.
Setting [8] is: H69AR cells, compound alone cytotoxicity.

For the compound `CCN(CC)c1nc(N(CC)CC)[nH]c(=O)n1`, the viability in test [1] was 112% (inactive); in test [2] it was 110% (inactive); in test [3] it was 94.7% (inactive); in test [4] (setting [7]) it was 92.6%; in test [4] (setting [8]), 94.7%. Besides, in test [4] (H69AR cells + 2 uM doxorubicin), the differential viability (reversal) is 2.19% (inactive). For the same compound, the inhibition was -4.94% (inactive) in test [5] and 6.72% (inactive) in test [6].
Consider `Cc1nn(Cc2ccccc2)c(C)c1NC(=O)c1cc(-c2ccco2)on1`, for which the viability is 103% (inactive) in test [1]; 108% (inactive) in test [2]; 102% (inactive) in test [3]; 82.6% in test [4] (setting [7]); 102% in test [4] (setting [8]). In addition, the differential viability (reversal) in test [4] (H69AR cells + 2 uM doxorubicin) was 19.6% (inactive). Also, the inhibition is -5.6% (inactive) in test [5] and -0.55% (inactive) in test [6].
Regarding `O=C(O)c1ccc(COc2ccc(Cl)cc2)o1`, the viability in test [1] is 92% (inactive); in test [2], 84.7% (inactive); in test [3] it was 98.1% (inactive); in test [4] (setting [7]) it was 88.1%; in test [4] (setting [8]), 98.1%. Moreover, the differential viability (reversal) in test [4] (H69AR cells + 2 uM doxorubicin) was 9.97% (inactive). In addition, the inhibition is -0.26% (inactive) in test [5] and -2.13% (inactive) in test [6].
With `CC1CN(C(=O)CSc2nnc(-c3ccc(Cl)cc3)n2C)CC(C)O1` (centres undefined), the viability is 78% (inactive) in test [1]; 110% (inactive) in test [2]; 99.5% (inactive) in test [3]; 94.2% in test [4] (setting [7]); 99.5% in test [4] (setting [8]). Also, in test [4] (H69AR cells + 2 uM doxorubicin), the differential viability (reversal) is 5.23% (inactive). Also, the inhibition in test [5] is -6.08% (inactive); in test [6], 2.91% (inactive).
With `CC(C)(C)c1nnc(NC(=O)C2CCN(c3ncccn3)CC2)s1`, the viability in test [1] was 105% (inactive); in test [2], 115% (inactive); in test [3] it was 101% (inactive); in test [4] (setting [7]), 86.6%; in test [4] (setting [8]), 101%. Besides, the differential viability (reversal) in test [4] (H69AR cells + 2 uM doxorubicin) is 14.3% (inactive). Moreover, the inhibition in test [5] is -4.03% (inactive); in test [6], -0.82% (inactive).
As for `CSc1c(C#N)c(N)c(C#N)c2c1COC(C)(C)C2`, the viability was 94% (inactive) in test [1]; 90.1% (inactive) in test [2]; 88% (inactive) in test [3]; 89.1% in test [4] (setting [7]); 88% in test [4] (setting [8]). Further, in test [4] (H69AR cells + 2 uM doxorubicin), the differential viability (reversal) is -1.11% (inactive). Moreover, the values for the inhibition in test [5] and in test [6] were -11.1% (inactive) and 2.1% (inactive), respectively.
Consider `CCCC1O[C@@H]2C[C@H]3[C@@H]4CCC5=CC(=O)C=C[C@]5(C)[C@H]4[C@@H](O)C[C@]3(C)[C@]2(C(=O)CO)O1` (some centres undefined), for which the viability in test [1] is 109% (inactive); in test [2] it was 82.4% (inactive); in test [3], 79.6% (inactive); in test [4] (setting [7]), 79.1%; in test [4] (setting [8]) it was 79.6%. Moreover, the differential viability (reversal) in test [4] (H69AR cells + 2 uM doxorubicin) is 0.52% (inactive). Besides, the inhibition in test [5] was 1.04% (inactive); in test [6] it was -3.83% (inactive).
As for `CN(Cc1ccccc1)C(=O)c1cc(-c2ccc(Br)cc2)on1`, the viability in test [1] is 80% (inactive); in test [2] it was 94.2% (inactive); in test [3], 103% (inactive); in test [4] (setting [7]), 95.3%; in test [4] (setting [8]) it was 103%. For the same compound, in test [4] (H69AR cells + 2 uM doxorubicin), the differential viability (reversal) was 7.97% (inactive). Besides, the inhibition was -4% (inactive) in test [5] and -3.45% (inactive) in test [6].
Take `CCOc1ccc(S(=O)(=O)N(C)C)cc1-c1nc2c(C(C)(C)C)nn(C)c2c(=O)[nH]1`: the viability was 99% (inactive) in test [1]; 103% (inactive) in test [2]; 78.9% (inactive) in test [3]; 78.1% in test [4] (setting [7]); 78.9% in test [4] (setting [8]). The differential viability (reversal) in test [4] (H69AR cells + 2 uM doxorubicin) was 0.77% (inactive). Moreover, the inhibition in test [5] was -2.03% (inactive); in test [6], -3.09% (inactive).
Turning to `S=C(c1ccc(N2CCOCC2)cc1)N1CCCCC1`, the viability is 103% (inactive) in test [1]; 105% (inactive) in test [2]; 93.5% (inactive) in test [3]; 89.2% in test [4] (setting [7]); 93.5% in test [4] (setting [8]). Moreover, the differential viability (reversal) in test [4] (H69AR cells + 2 uM doxorubicin) is 4.23% (inactive). For the same compound, the figures for the inhibition in test [5] and in test [6] were -5.48% (inactive) and -8.87% (inactive), respectively.
For `COc1cc([C@@H]2[C@H]3CN(C)CC=C3C(C#N)=C(N)C2(C#N)C#N)cc2c1OCO2`, the viability in test [1] is 101% (inactive); in test [2], 93.1% (inactive); in test [3], 89.8% (inactive); in test [4] (setting [7]), 94.8%; in test [4] (setting [8]), 89.8%. Further, the differential viability (reversal) in test [4] (H69AR cells + 2 uM doxorubicin) was -5.09% (inactive). The inhibition in test [5] was -2.19% (inactive); in test [6], 0.18% (inactive).
For the compound `CCn1c(SCC(=O)Nc2cc(NC(C)=O)ccc2OC)nnc1-c1ccccn1`, the viability in test [1] was 93% (inactive); in test [2] it was 89.6% (inactive); in test [3], 94.1% (inactive); in test [4] (setting [7]), 85.8%; in test [4] (setting [8]), 94.1%. Besides, in test [4] (H69AR cells + 2 uM doxorubicin), the differential viability (reversal) was 8.36% (inactive). Besides, the inhibition in test [5] was -1.51% (inactive); in test [6] it was 2.1% (inactive).
On to `N#Cc1ccc(CSc2nnc(-c3ccccn3)n2-c2ccccc2)cc1`, for which the viability in test [1] was 62% (inactive); in test [2] it was 93.5% (inactive); in test [3], 95.1% (inactive); in test [4] (setting [7]) it was 89.1%; in test [4] (setting [8]) it was 95.1%. Moreover, in test [4] (H69AR cells + 2 uM doxorubicin), the differential viability (reversal) was 6.06% (inactive). In addition, the inhibition in test [5] is -7.67% (inactive); in test [6] it was -1.09% (inactive).
For `O=C1NC(=O)C(c2ccccc2)(c2ccccc2)N1`, the viability in test [1] is 111% (inactive); in test [2], 75.6% (inactive); in test [3], 98% (inactive); in test [4] (setting [7]), 90.7%; in test [4] (setting [8]), 98%. Also, the differential viability (reversal) in test [4] (H69AR cells + 2 uM doxorubicin) is 7.3% (inactive). In addition, the inhibition in test [5] was 2.86% (inactive); in test [6] it was -1% (inactive).
For `CCn1cc(C(=O)NC2CCc3ccccc32)c(=O)c2ccc(C)nc21` (centres undefined), the viability in test [1] was 77% (inactive); in test [2], 84.3% (inactive); in test [3] it was 81.6% (inactive); in test [4] (setting [7]) it was 91.7%; in test [4] (setting [8]), 81.6%. Besides, the differential viability (reversal) in test [4] (H69AR cells + 2 uM doxorubicin) was -10.2% (inactive). For the same compound, the inhibition is -0.13% (inactive) in test [5] and 5.41% (inactive) in test [6].
`Cc1ccc(C)c(NS(=O)(=O)c2ccc(NC(=O)c3ccco3)cc2)c1`: the viability is 72% (inactive) in test [1]; 78.5% (inactive) in test [2]; 90.5% (inactive) in test [3]; 96.1% in test [4] (setting [7]); 90.5% in test [4] (setting [8]). Moreover, the differential viability (reversal) in test [4] (H69AR cells + 2 uM doxorubicin) was -5.62% (inactive). The inhibition was -8.92% (inactive) in test [5] and -6.91% (inactive) in test [6].
Turning to `NS(=O)(=O)c1ccc(C(=O)O)cc1`, the viability was 92% (inactive) in test [1]; 93.4% (inactive) in test [2]; 99% (inactive) in test [3]; 87.5% in test [4] (setting [7]); 99% in test [4] (setting [8]). Besides, the differential viability (reversal) in test [4] (H69AR cells + 2 uM doxorubicin) was 11.6% (inactive). Also, the inhibition is 5.45% (inactive) in test [5] and -5.33% (inactive) in test [6].
In the case of `CN(C)CCCN1c2ccccc2CCc2ccc(Cl)cc21`, the viability in test [1] is 78% (inactive); in test [2], 5.55% (active); in test [3] it was 65.2% (inactive); in test [4] (setting [7]), 53.2%; in test [4] (setting [8]) it was 65.2%. In addition, the differential viability (reversal) in test [4] (H69AR cells + 2 uM doxorubicin) is 12% (inactive). For the same compound, the inhibition was -0.26% (inactive) in test [5] and 1.17% (inactive) in test [6].
